Active and inactive are the calls of the source. The rule behind the calls is not given here.

We go through seven molecules from ChEMBL document CHEMBL1155443, “Synthesis and evaluation of alpha-halogenated analogues of 3-(acetylhydroxyamino)propylphosphonic acid (FR900098) as antimalarials” (J Med Chem, 2010).

Data set [1] concerns Plasmodium falciparum. Briefly: Ratio of fosmidomycin IC50 to compound IC50 for Plasmodium falciparum K1. In kind it is functional.
Data set [2] concerns Plasmodium berghei. Briefly: Antiplasmodial activity against Plasmodium berghei ANKA infected in mice (Mus musculus) assessed as mice (Mus musculus) survival at 50 mg/kg, intraperitoneal for 5 consecutive days measured on day 25 post parasitic infection. Format: functional, organism-based. Also on record: dose 50 mg/kg. The method, boiled down:
(§1)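 P. berghei (GFP ANKA strain) acute mouse model; intraperitoneal dosing for 5 consecutive days (test compounds 50 mg/kg, chloroquine reference 10 mg/kg). Parasitaemia measured by flow cytometry (10 μL blood in 2000 μL PBS) on days 4, 7 and 14 in survivors, expressed as % reduction versus vehicle-treated infected controls. Survivors counted on days 7, 11, 14 and 25; mean survival time calculated.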

In data set [3] the test system is Plasmodium berghei. Briefly: Antiplasmodial activity against Plasmodium berghei ANKA infected in mice (Mus musculus) assessed as mean survival time at 50 mg/kg, intraperitoneal for 5 consecutive days. Format: functional. The method, boiled down: as §1
Data set [4] has as its system Plasmodium berghei. Briefly: Antiplasmodial activity against Plasmodium berghei ANKA infected in mice (Mus musculus) assessed as suppression of parasitaemia at 50 mg/kg, intraperitoneal for 5 consecutive days measured on day 4 post parasitic infection. In kind it is functional. The following applies: ip, 96 h. The method, boiled down:
as §1

Data set [5] deals with Plasmodium falciparum. Briefly: Antiplasmodial activity against Plasmodium falciparum K1 by micro dilution assay. Format: functional, organism-based. The procedure, abridged:
(§2)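 Intraerythrocytic P. falciparum, strains GHA and K1, in a microdilution assay; tested in duplicate.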

The test system of data set [6] is Plasmodium falciparum. Briefly: Antiplasmodial activity against Plasmodium falciparum Ghana by micro dilution assay. Format: functional, organism-based. The method, boiled down:
as §2

Data set [7] has as its system Plasmodium berghei. Briefly: Antiplasmodial activity against Plasmodium berghei ANKA infected in mice (Mus musculus) assessed as suppression of parasitaemia at 50 mg/kg, intraperitoneal for 5 consecutive days measured on day 14 post parasitic infection. In kind it is functional. The following applies: ip, 336 h. The method, boiled down: as §1
Data set [8] has as its system Plasmodium berghei. Briefly: Antiplasmodial activity against Plasmodium berghei ANKA infected in mice (Mus musculus) assessed as suppression of parasitaemia at 50 mg/kg, intraperitoneal for 5 consecutive days measured on day 7 post parasitic infection. Format: functional. The following applies: ip, 168 h. The method, boiled down: as §1
Data set [9] concerns Plasmodium berghei. Briefly: Antiplasmodial activity against Plasmodium berghei ANKA infected in mice (Mus musculus) assessed as mice (Mus musculus) survival at 50 mg/kg, intraperitoneal for 5 consecutive days measured on day 7 post parasitic infection. In kind it is functional, organism-based. Also noted: dose 50 mg/kg. The procedure, abridged: as §1
Data set [10] in a line: Dissociation constant, pKa by NMR titration assay. In kind it is physicochemical. The procedure, abridged: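 The ³¹P NMR chemical shift was recorded across a range of pH values and plotted against pH. Each pKa was taken as the pH at the inflection point of the titration curve, with the second pKa the value of interest.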
The test system of data set [11] is Plasmodium berghei. Briefly: Antiplasmodial activity against Plasmodium berghei ANKA infected in mice (Mus musculus) assessed as mice (Mus musculus) survival at 50 mg/kg, intraperitoneal for 5 consecutive days measured on day 11 post parasitic infection. In kind it is functional, organism-based. Also on record: dose 50 mg/kg. The method, boiled down:
(§3)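 P. berghei GFP ANKA acute mouse model. Drug was given intraperitoneally once daily for 5 consecutive days, alongside vehicle-treated infected controls. Mice were watched for clinical and adverse signs and euthanized for welfare if signs became very severe. Surviving animals were counted per group on days 7, 11, 14 and 25, and mean survival time was calculated.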

Data set [12] relates to Plasmodium berghei. Briefly: Antiplasmodial activity against Plasmodium berghei ANKA infected in mice (Mus musculus) assessed as mice (Mus musculus) survival at 50 mg/kg, intraperitoneal for 5 consecutive days measured on day 14 post parasitic infection. In kind it is functional, organism-based. Also on record: dose 50 mg/kg. The procedure, abridged:
as §3

In data set [13] the test system is Plasmodium berghei. Briefly: Antiplasmodial activity against Plasmodium berghei ANKA infected in mice (Mus musculus) assessed as suppression of parasitaemia at 10 mg/kg, intraperitoneal for 5 consecutive days measured on day 4 post parasitic infection. The following applies: ip, 96 h, read-out: INH.
Data set [14] concerns Plasmodium berghei. Briefly: Antiplasmodial activity against Plasmodium berghei ANKA infected in mice (Mus musculus) assessed as mice (Mus musculus) survival at 10 mg/kg, intraperitoneal for 5 consecutive days measured on day 11 post parasitic infection. In kind it is functional, organism-based. Also on record: dose 10 mg/kg. The procedure, abridged: as §3
For data set [15], the system named is Plasmodium berghei. Briefly: Antiplasmodial activity against Plasmodium berghei ANKA infected in mice (Mus musculus) assessed as mean survival time at 10 mg/kg, intraperitoneal for 5 consecutive days. In kind it is functional. The method, boiled down: as §1
The subject of data set [16] is Plasmodium berghei. Briefly: Antiplasmodial activity against Plasmodium berghei ANKA infected in mice (Mus musculus) assessed as mice (Mus musculus) survival at 10 mg/kg, intraperitoneal for 5 consecutive days measured on day 14 post parasitic infection. In kind it is functional, organism-based. Also noted: dose 10 mg/kg. The method, boiled down: as §3
The subject of data set [17] is Plasmodium berghei. Briefly: Antiplasmodial activity against Plasmodium berghei ANKA infected in mice (Mus musculus) assessed as mice (Mus musculus) survival at 10 mg/kg, intraperitoneal for 5 consecutive days measured on day 7 post parasitic infection. In kind it is functional, organism-based. Also noted: dose 10 mg/kg. The method, boiled down:
as §3

What is called IC50 is the concentration that inhibits the measured activity by half. Lower therefore signals greater potency in that assay. Turning to `CN(O)C(=O)CCC(F)P(=O)(O)O.N.N` (racemic), the “Ratio IC50” value in the data set with Plasmodium falciparum [1] stood at 5. Further, the outcome in the data set on Plasmodium berghei [2] was inactive. Further, in the data set on Plasmodium berghei [3], the MST came out at 11.7 days. Moreover, the inhibition in vivo at 50 mg/kg in the data set on Plasmodium berghei [4] was 85%; in the data set on Plasmodium berghei [7], 41%; with Plasmodium berghei [8], 42%. The IC50 with Plasmodium falciparum [5] turned out to be 310 nM; with Plasmodium falciparum [6], 730 nM.
Usually pKa stands for the pH at which an ionisable group is half protonated. High values mean a weaker acid or stronger base, low ones a stronger acid or weaker base. As for `CC(=O)N(O)CCCP(=O)(O)O` [FR-900098], in the data set with Plasmodium berghei [3], the MST was found to be 10.8 days. Besides, the inhibition in vivo at 50 mg/kg in the data set on Plasmodium berghei [4] worked out at 93%. Moreover, the outcome in the data set with Plasmodium berghei [9] was Active. This molecule yielded a half-maximal inhibitory concentration (IC50) in the data set with Plasmodium falciparum [5] of 420 nM. This molecule registered a pKa in data set [10] of 7.35.
On to `O=CN(O)CCC(c1ccc(Cl)c(Cl)c1)P(=O)(O)O` (stereo not drawn), for which the outcome in the data set on Plasmodium berghei [2], in the data set with Plasmodium berghei [11] and in the data set with Plasmodium berghei [12] was inactive. The MST in the data set on Plasmodium berghei [3] stood at 7 days. Also, the inhibition in vivo at 50 mg/kg in the data set on Plasmodium berghei [4] amounted to 46%. Moreover, the IC50 in the data set with Plasmodium falciparum [5] was 160 nM; with Plasmodium falciparum [6], 600 nM.
With `CCN(CC)CCCC(C)Nc1ccnc2cc(Cl)ccc12` (stereo not drawn) [CHLOROQUINE], in the data set with Plasmodium berghei [13], the inhibition in vivo at 10 mg/kg is 100%. Besides, the result in the data set with Plasmodium berghei [14], in the data set on Plasmodium berghei [16] and with Plasmodium berghei [17] was Active. For the same molecule, the MST with Plasmodium berghei [15] was 20.7 days.
`O=CN(O)CCCP(=O)(O)O` [FOSMIDOMYCIN]: the MST in the data set with Plasmodium berghei [3] came to 11.5 days. The inhibition in vivo at 50 mg/kg with Plasmodium berghei [4] amounted to 82%. In addition, the outcome in the data set with Plasmodium berghei [9] was Active. Half-maximal inhibition with Plasmodium falciparum [5] (IC50) was put at 1730 nM.
With `CC(=O)N(O)CCC(Cl)P(=O)(O)O.N.N` (racemic), the “Ratio IC50” value in the data set on Plasmodium falciparum [1] is recorded as 5. Besides, the IC50 with Plasmodium falciparum [5] stood at 300 nM; in the data set on Plasmodium falciparum [6], 820 nM. In data set [10], this molecule registered a pKa of no more than 6.
On to `CC(=O)N(O)CCC(F)P(=O)(O)O.N.N` (racemic), for which the “Ratio IC50” value with Plasmodium falciparum [1] was determined as 5. In the data set with Plasmodium berghei [2], the outcome was inactive. Besides, the MST with Plasmodium berghei [3] was determined as 15.8 days. The values for the inhibition in vivo at 50 mg/kg in the data set with Plasmodium berghei [4], in the data set with Plasmodium berghei [7] and in the data set with Plasmodium berghei [8] were 88%, 32% and 62%, respectively. Besides, the result in the data set on Plasmodium berghei [9] was Active. Besides, the IC50 was found to be 290 nM in the data set on Plasmodium falciparum [5] and 700 nM in the data set with Plasmodium falciparum [6]. For the same molecule, the pKa in data set [10] is no more than 6.
